# Test results as given in ChEMBL document CHEMBL1122463, “2,3-dihydro-3-(1-pyrryl)spiro[benzofuran-2,4'-piperidine]s and 2,3-dihydro-3-(1-pyrryl)spiro[benzofuran-2,3'-pyrrolidine]s: novel antihypertensive agents” (1983).
# “And” between values parts separate entries of the source, which are not always exact repeats. Equal values may be shown once.
# Legend:
# [1] = test system: Canis familiaris; assay: Hemodynamic effect in sinoaortic- deafferented hypertensive dog measured as heart rate after 5 min of 5 mg/kg dose; format: functional, Canis lupus familiaris
# [2] = test system: Canis familiaris; assay: Hemodynamic effect in sinoaortic- deafferented hypertensive dog measured as left ventricular pressure after 60 min of 5 mg/kg; format: functional, Canis lupus familiaris, Heart left ventricle
# [3] = test system: Canis familiaris; assay: Effect of compound at a dose of 10 mg/kg iv, on standard cardiovascular in anesthetized normotensive dogs before administration of norepinephrine.; format: functional, Canis lupus familiaris, Heart
# Summary of the method: (§1)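 Trachea intubated, artificially respired, bilateral vagotomy. Femoral artery cannulated for BP, femoral vein for drugs. BP and heart rate recorded continuously. Each iv challenge given twice predrug for matched responses and once after test drug. Doses: epinephrine and norepinephrine 0.5 to 1.0 μg/kg; isoproterenol and carbachol 0.25 μg/kg.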
# [4] = test system: Rattus norvegicus; assay: (§2) Oral hypotensive activity in spontaneously hypertensive rats by using tail-cuff method measured as change in systolic BP at the dose of 10 mg/kg po.; format: functional, Blood
# Summary of the method: (§3)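 Okamoto-Aoki spontaneously hypertensive rats. Compound suspended in distilled water with Tween 80, given po daily, screening dose 50 mg/kg, dose-response at 50, 30, 10 or 3 mg/kg unless stated. Systolic BP by tail-cuff plethysmography on day 1 predose and 2 h, day 3 predose and 2 h, and day 5 predose, 2 and 4 h. Reported as peak decrease on day 3 (or day 5) at 2 h ± SEM. n = 4 in screen, 4–8 per dose.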
# [5] = test system: Canis familiaris; assay: Hemodynamic effect in sinoaortic- deafferented hypertensive dog measured as heart rate after 30 min of 5 mg/kg dose; format: functional, Canis lupus familiaris
# [6] = test system: Rattus norvegicus; assay: Hypotensive activity in renal hypertensive rats by using tail-cuff method measured as post drug BP (day/h) after administration of 10 mg/kg dose po;(day/h=1/2); format: functional, Blood
# Summary of the method: (§4)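 Renal hypertension made in male Sprague-Dawley rats (Grollman modification). Under pentobarbital (50 mg/kg ip), the right kidney was removed and silk sutures tied around both poles of the left kidney to constrict it. After 3 weeks, rats with systolic BP >150 mmHg were used. Compound given po daily to 4 rats. Systolic BP by tail-cuff plethysmography at the listed day/hour after dosing.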
# [7] = test system: Canis familiaris; assay: Hemodynamic effect in sinoaortic- deafferented hypertensive dog measured as left ventricular pressure after 30 min of 5 mg/kg; format: functional, Canis lupus familiaris, Heart left ventricle
# [8] = test system: Rattus norvegicus; assay: (§5) Oral hypotensive activity in spontaneously hypertensive rats by using tail-cuff method measured as change in systolic BP at the dose of 50 mg/kg po.; format: functional, Blood
# Summary of the method: (§6)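 Okamoto-Aoki strain spontaneously hypertensive rats. Compounds were suspended in distilled water with Tween 80 and given orally every day at 50, 30, 10 or 3 mg/kg. Systolic BP was measured by tail-cuff plethysmography on day 1 (predose and 2 h), day 3 (predose and 2 h) and day 5 (predose, 2 and 4 h). The screen used 4 rats; dose-response used 4–8 rats per dose.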
# [9] = test system: Canis familiaris; assay: Effect of compound at a dose of 10 mg/kg iv, on standard cardiovascular in anesthetized normotensive dogs before administration of carbachol; format: functional, Canis lupus familiaris, Heart; summary of the method: as §1
# [10] = test system: Rattus norvegicus; assay: Hypotensive activity in renal hypertensive rats by using tail-cuff method measured as initial BP at the dose of 10 mg/kg po.; format: functional, Blood; summary of the method: as §4
# [11] = test system: Canis familiaris; assay: Hemodynamic effect in sinoaortic- deafferented hypertensive dog measured as mean arterial BP after 0 min of 5 mg/kg dose; format: functional, Canis lupus familiaris
# [12] = test system: Canis familiaris; assay: Effect of compound at a dose of 10 mg/kg iv, on standard cardiovascular in anesthetized normotensive dogs before administration of tyramine.; format: functional, Canis lupus familiaris, Heart; summary of the method: as §1
# [13] = test system: Canis familiaris; assay: Hemodynamic effect in sinoaortic- deafferented hypertensive dog measured as mean arterial BP after 60 min of 5 mg/kg dose; format: functional, Canis lupus familiaris
# [14] = test system: Canis familiaris; assay: Mean Heart rate before administration at a dose of 10 mg/kg iv.; format: functional, Canis lupus familiaris
# [15] = test system: Rattus norvegicus; assay: hypotensive activity in renal hypertensive rats by using tail-cuff method measured as post drug BP (day/h) after administration of 10 mg/kg dose po;(day/h=3/2); format: functional, Blood
# Summary of the method: (§7)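 Renal hypertension (modified Grollman) was made in male Sprague-Dawley rats under pentobarbital sodium 50 mg/kg ip. The right kidney was removed, and silk sutures around both poles of the left kidney constricted the parenchyma. After 3 weeks of stabilization, rats with systolic BP >150 mmHg were used. Compounds were given orally. Systolic BP was measured by tail-cuff predose and at the stated day/h after dosing.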
# [16] = test system: Canis familiaris; assay: Mean arterial BP before administration at a dose of 10 mg/kg iv.; format: functional, Canis lupus familiaris
# [17] = test system: Canis familiaris; assay: Hemodynamic effect in sinoaortic- deafferented hypertensive dog measured as heart rate after 60 min of 5 mg/kg dose; format: functional, Canis lupus familiaris
# [18] = test system: Canis familiaris; assay: Mean Heart rate after. administration at a dose of 10 mg/kg iv.; format: functional, Canis lupus familiaris
# [19] = test system: Rattus norvegicus; assay: (§8) Oral hypotensive activity in spontaneously hypertensive rats by using tail-cuff method measured as change in systolic BP at the dose of 5 mg/kg po.; format: functional, Blood; summary of the method: as §6
# [20] = test system: Canis familiaris; assay: Hemodynamic effect in sinoaortic- deafferented hypertensive dog measured as left ventricular pressure after 0 min of 5 mg/kg; format: functional, Canis lupus familiaris, Heart left ventricle
# [21] = test system: Canis familiaris; assay: Hemodynamic effect in sinoaortic- deafferented hypertensive dog measured as heart rate after 0 min of 5 mg/kg dose; format: functional, Canis lupus familiaris
# [22] = test system: Canis familiaris; assay: Hemodynamic effect in sinoaortic- deafferented hypertensive dog measured as mean arterial BP after 30 min of 5 mg/kg dose; format: functional, Canis lupus familiaris
# [23] = test system: Rattus norvegicus; assay: as §2; format: functional, Blood; remark: listed apart in the source
# Summary of the method: (§9)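 SHR of the Okamoto-Aoki strain, dosed orally every day with compound suspended in distilled water with Tween 80. Systolic pressure was taken by tail-cuff plethysmography on day 1 (predose, 2 h), day 3 (predose, 2 h) and day 5 (predose, 2 and 4 h). Initial BP is the pretreatment systolic pressure, with 4–8 rats per dose in the dose-response screen.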
# [24] = test system: Rattus norvegicus; assay: (§10) Oral hypotensive activity in spontaneously hypertensive rats by using tail-cuff method measured as change in systolic BP at the dose of 25 mg/kg po.; format: functional, Blood; summary of the method: as §9
# [25] = test system: Canis familiaris; assay: Effect of compound at a dose of 10 mg/kg iv, on standard cardiovascular in anesthetized normotensive dogs after administration of carbachol; format: functional, Canis lupus familiaris, Heart; summary of the method: as §1
# [26] = test system: Canis familiaris; assay: Effect of compound at a dose of 10 mg/kg iv, on standard cardiovascular in anesthetized normotensive dogs after administration of epinephrine.; format: functional, Canis lupus familiaris, Heart; summary of the method: as §1
# [27] = test system: Canis familiaris; assay: Effect of compound at a dose of 10 mg/kg iv, on standard cardiovascular in anesthetized normotensive dogs after administration of norepinephrine.; format: functional, Canis lupus familiaris, Heart; summary of the method: as §1
# [28] = test system: Canis familiaris; assay: Hemodynamic effect in sinoaortic- deafferented hypertensive dog measured as mean arterial BP after 5 min of 5 mg/kg dose; format: functional, Canis lupus familiaris
# [29] = test system: Canis familiaris; assay: Effect of compound at a dose of 10 mg/kg iv, on standard cardiovascular in anesthetized normotensive dogs after administration of isoproterenol.; format: functional, Canis lupus familiaris, Heart; summary of the method: as §1
# [30] = test system: Canis familiaris; assay: Effect of compound at a dose of 10 mg/kg iv, on standard cardiovascular in anesthetized normotensive dogs before administration of isoproterenol.; format: functional, Canis lupus familiaris, Heart; summary of the method: as §1
# [31] = test system: Rattus norvegicus; assay: hypotensive activity in renal hypertensive rats by using tail-cuff method measured as post drug BP (day/h) after administration of 10 mg/kg dose po;(day/h=3/0); format: functional, Blood; summary of the method: as §7
# [32] = test system: Rattus norvegicus; assay: as §10; format: functional, Blood; summary of the method: as §3; remark: listed apart in the source
# [33] = test system: Canis familiaris; assay: Effect of compound at a dose of 10 mg/kg iv, on standard cardiovascular in anesthetized normotensive dogs after administration of tyramine.; format: functional, Canis lupus familiaris, Heart; summary of the method: as §1
# [34] = test system: Canis familiaris; assay: Mean arterial BP after administration at a dose of 10 mg/kg iv.; format: functional, Canis lupus familiaris
# [35] = test system: Rattus norvegicus; assay: hypotensive activity in renal hypertensive rats by using tail-cuff method measured as post drug BP (day/h) after administration of 10 mg/kg dose po;(day/h=2/2); format: functional, Blood; summary of the method: as §7
# [36] = test system: Canis familiaris; assay: Hemodynamic effect in sinoaortic- deafferented hypertensive dog measured as left ventricular pressure after 5 min of 5 mg/kg; format: functional, Canis lupus familiaris, Heart left ventricle
# [37] = test system: Rattus norvegicus; assay: as §8; format: functional, Blood; summary of the method: as §3; remark: listed apart in the source
# [38] = test system: Canis familiaris; assay: Effect of compound at a dose of 10 mg/kg iv, on standard cardiovascular in anesthetized normotensive dogs before administration of epinephrine.; format: functional, Canis lupus familiaris, Heart; summary of the method: as §1
# [39] = test system: Rattus norvegicus; assay: as §5; format: functional, Blood; summary of the method: as §3; remark: listed apart in the source
smiles,measurement,setting,value
CN1CCC2(CC1)Oc1ccccc1C2n1cccc1 (centres undefined),Rate,[1],154 beats min-1
same,dP/dt,[2],23.4 1/Pmax s
same,BP,[3],57 mmHg
same,Delta blood pressure,[4],50 mmHg
same,Rate,[5],174 beats min-1
same,BP,[6],196 mmHg
same,dP/dt,[7],26.2 1/Pmax s
same,BP,[8],202 mmHg
same,BP,[9],-49.2 mmHg
same,BP,[10],206 mmHg
same,BP,[11],175 mmHg
same,BP,[12],52.5 mmHg
same,BP,[13],129 mmHg
same,Rate,[14],147 beats min-1
same,BP,[15],97 mmHg
same,BP,[16],117 mmHg
same,Rate,[17],160 beats min-1
same,Rate,[18],113 beats min-1
same,BP,[19],184 mmHg
same,dP/dt,[20],24.2 1/Pmax s
same,Rate,[21],194 beats min-1
same,BP,[22],129 mmHg
same,BP,[23],190 mmHg
same,BP,[24],196 mmHg
same,BP,[25],-29.7 mmHg
same,BP,[26],67 mmHg
same,BP,[27],58 mmHg
same,BP,[28],123 mmHg
same,BP,[29],-30 mmHg
same,BP,[30],-38 mmHg
same,BP,[31],183 mmHg
same,Delta blood pressure,[32],58 mmHg
same,BP,[33],48 mmHg
same,BP,[34],82.3 mmHg
same,BP,[35],184 mmHg and 170 mmHg
same,dP/dt,[36],26 1/Pmax s
same,Delta blood pressure,[37],30 mmHg
same,BP,[38],53.7 mmHg
same,Delta blood pressure,[39],39 mmHg
